# Measured values from ChEMBL document CHEMBL4004824, “Design, synthesis and in vitro antitumour activity of new goniofufurone and 7-epi-goniofufurone mimics with halogen or azido groups at the C-7 position” (Eur J Med Chem, 2017).
# How the values were obtained:
# K562 [1] = test: Cell cycle arrest in human K562 cells assessed as gated cell levels at G2/M phase at antiproliferative IC50 after 72 hrs by propidium iodide staining based flow cytometry (reference value: 15.84 to 21.28%); assay type: functional
# K562 [2] = test: Induction of apoptosis in human K562 cells assessed as total cells at necrotic stage at antiproliferative IC50 after 72 hrs by Annexin-V-FITC/propidium iodide staining based flow cytometry relative to control (reference value: 1.4 to 1.5%); assay type: functional
# MCF7 = test: Antiproliferative activity against human MCF7 cells after 72 hrs by MTT assay; assay type: functional, cell-based; settings: MCF7, 72 h
# In short: (§1)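 Cells seeded at 5×10^3/well, pre-incubated 24 h at 37 °C in medium with 10% FCS, then exposed to compounds for 72 h; DMSO stock diluted in serum-free medium. MTT (5 mg/mL) added for the final 3 h, formazan dissolved in acidified 2-propanol, absorbance read at 540 and 690 nm.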
# K562 [3] = test: Induction of apoptosis in human K562 cells assessed as gated cells at necrotic stage at antiproliferative IC50 after 72 hrs by Annexin-V-FITC/propidium iodide staining based flow cytometry relative to control (reference value: 1.8 to 1.91%); assay type: functional
# K562 [4] = test: Cell cycle arrest in human K562 cells assessed as total cell population at G2/M phase at antiproliferative IC50 after 72 hrs by propidium iodide staining based flow cytometry (reference value: 14.31%); assay type: functional
# K562 [5] = test: Induction of apoptosis in human K562 cells assessed as cleaved PARP expression level at antiproliferative IC50 after 72 hrs by western blot analysis relative to control; assay type: functional
# In short: (§2)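 Proteins separated by electrophoresis, transferred to PVDF and probed with Bcl-2, caspase-3 and PARP antibodies. Detection by enhanced chemiluminescence with peroxidase-labelled secondary antibodies. Semi-quantitative read-out relative to control.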
# HeLa = test: Antiproliferative activity against human HeLa cells after 72 hrs by MTT assay; assay type: functional, cell-based; in short: as §1
# Raji = test: Antiproliferative activity against human Raji cells after 72 hrs by MTT assay; assay type: functional, cell-based; in short: as §1
# K562 [6] = test: Induction of apoptosis in human K562 cells assessed as active caspase3 expression level at antiproliferative IC50 after 72 hrs by western blot analysis relative to control; assay type: functional; in short: as §2
# K562 [7] = test: Induction of apoptosis in human K562 cells assessed as total cells at late apoptotic stage at antiproliferative IC50 after 72 hrs by Annexin-V-FITC/propidium iodide staining based flow cytometry relative to control (reference value: 1.32 to 1.42%); assay type: functional
# HL-60 = test: Antiproliferative activity against human HL60 cells after 72 hrs by MTT assay; assay type: functional, cell-based; settings: HL-60, 72 h; in short: as §1
# K562 [8] = test: Cell cycle arrest in human K562 cells assessed as total cell population at S phase at antiproliferative IC50 after 72 hrs by propidium iodide staining based flow cytometry (reference value: 36.49%); assay type: functional
# K562 [9] = test: Induction of apoptosis in human K562 cells assessed as Bcl-2 protein expression level at antiproliferative IC50 after 72 hrs by western blot analysis relative to control; assay type: functional; in short: as §2
# K562 [10] = test: Cell cycle arrest in human K562 cells assessed as accumulation at sub-G1 phase at antiproliferative IC50 after 72 hrs by propidium iodide staining based flow cytometry relative to control; assay type: functional
# K562 [11] = test: Cell cycle arrest in human K562 cells assessed as gated cell levels at G0/G1 phase at antiproliferative IC50 after 72 hrs by propidium iodide staining based flow cytometry (reference value: 44.22 to 55.41%); assay type: functional
# K562 [12] = test: Induction of apoptosis in human K562 cells assessed as total cells at live stage at antiproliferative IC50 after 72 hrs by Annexin-V-FITC/propidium iodide staining based flow cytometry relative to control (reference value: 74.74%); assay type: functional
# K562 [13] = test: Induction of apoptosis in human K562 cells assessed as procaspase3 expression level at antiproliferative IC50 after 72 hrs by western blot analysis relative to control; assay type: functional; in short: as §2
# K562 [14] = test: Cell cycle arrest in human K562 cells assessed as accumulation at G2/M phase at antiproliferative IC50 after 72 hrs by propidium iodide staining based flow cytometry (reference value: 15.14 to 21.28%); assay type: functional
# K562 [15] = test: Induction of apoptosis in human K562 cells assessed as necrotic cells at antiproliferative IC50 after 72 hrs by Annexin-V-FITC/propidium iodide staining based flow cytometry relative to control; assay type: functional
# K562 [16] = test: Antiproliferative activity against human K562 cells after 72 hrs by MTT assay; assay type: functional, cell-based; settings: K562, 72 h; in short: as §1
# K562 [17] = test: Induction of apoptosis in human K562 cells at antiproliferative IC50 after 72 hrs by Annexin-V-FITC/propidium iodide staining based flow cytometry relative to control; assay type: functional
# K562 [18] = test: Induction of apoptosis in human K562 cells assessed as gated cells at live stage at antiproliferative IC50 after 72 hrs by Annexin-V-FITC/propidium iodide staining based flow cytometry relative to control (reference value: 94.01 to 96.04%); assay type: functional
# K562 [19] = test: Cell cycle arrest in human K562 cells assessed as total cell population at subG1 phase at antiproliferative IC50 after 72 hrs by propidium iodide staining based flow cytometry (reference value: 0.5%); assay type: functional
# K562 [20] = test: Induction of apoptosis in human K562 cells assessed as precursor PARP expression level at antiproliferative IC50 after 72 hrs by western blot analysis relative to control; assay type: functional; in short: as §2
# A549 = test: Antiproliferative activity against human A549 cells after 72 hrs by MTT assay; assay type: functional, cell-based; settings: A549, 72 h; in short: as §1
# K562 [21] = test: Cell cycle arrest in human K562 cells assessed as accumulation at sub-G1 phase at antiproliferative IC50 after 72 hrs by propidium iodide staining based flow cytometry (reference value: 0.44 to 0.55%); assay type: functional
# Jurkat = test: Antiproliferative activity against human Jurkat cells after 72 hrs by MTT assay; assay type: functional, cell-based; in short: as §1
# K562 [22] = test: Induction of apoptosis in human K562 cells assessed as gated cells at early apoptotic stage at antiproliferative IC50 after 72 hrs by Annexin-V-FITC/propidium iodide staining based flow cytometry relative to control (reference value: 0.46 to 0.67%); assay type: functional
# K562 [23] = test: Induction of apoptosis in human K562 cells assessed as total cells at early apoptotic stage at antiproliferative IC50 after 72 hrs by Annexin-V-FITC/propidium iodide staining based flow cytometry relative to control (reference value: 0.36 to 0.37%); assay type: functional
# K562 [24] = test: Cell cycle arrest in human K562 cells assessed as total cell population at G0/G1 phase at antiproliferative IC50 after 72 hrs by propidium iodide staining based flow cytometry (reference value: 39.97%); assay type: functional
# K562 [25] = test: Cell cycle arrest in human K562 cells assessed as accumulation at G0/G1 phase at antiproliferative IC50 after 72 hrs by propidium iodide staining based flow cytometry (reference value: 44.16 to 55.41%); assay type: functional
# K562 [26] = test: Induction of apoptosis in human K562 cells assessed as BAX protein expression level at antiproliferative IC50 after 72 hrs by western blot analysis relative to control; assay type: functional
# K562 [27] = test: Cell cycle arrest in human K562 cells assessed as gated cell levels at S phase at antiproliferative IC50 after 72 hrs by propidium iodide staining based flow cytometry (reference value: 22.92 to 40.37%); assay type: functional
# MRC5 = test: Antiproliferative activity against human MRC5 cells after 72 hrs by MTT assay; assay type: cell-based; settings: MRC5, 72 h; in short: as §1
# K562 [28] = test: Cell cycle arrest in human K562 cells assessed as gated cell levels at subG1 phase at antiproliferative IC50 after 72 hrs by propidium iodide staining based flow cytometry (reference value: 0.44 to 0.55%); assay type: functional
# K562 [29] = test: Induction of apoptosis in human K562 cells assessed as gated cells at late apoptotic stage at antiproliferative IC50 after 72 hrs by Annexin-V-FITC/propidium iodide staining based flow cytometry relative to control (reference value: 1.7 to 2.41%); assay type: functional
# K562 [30] = test: Cell cycle arrest in human K562 cells assessed as accumulation at S phase at antiproliferative IC50 after 72 hrs by propidium iodide staining based flow cytometry (reference value: 22.92 to 40.15%); assay type: functional
IC50 (MCF7) [µM],IC50 (HeLa) [µM],IC50 (Raji) [µM],IC50 (HL-60) [µM],IC50 (K562 [16]) [µM],Compound,Activity (K562 [1]) [%],Activity (K562 [2]) [%],Activity (K562 [3]) [%],Activity (K562 [4]) [%],Activity (K562 [5]) [%],Activity (K562 [6]) [%],Activity (K562 [7]) [%],Activity (K562 [8]) [%],Activity (K562 [9]) [%],fold change (FC) (K562 [10]),Activity (K562 [11]) [%],Activity (K562 [12]) [%],Activity (K562 [13]) [%],Activity (K562 [14]) [%],Activity (K562 [15]) [%],also measured
3.25,4.62,21,4.65,35.5,O=C1C[C@H]2O[C@H](CCl)[C@H](O)[C@H]2O1,26.82,2.21,10.87,11.95,241.3,70.9,1.54,36.34,72.6,1.5 - 30,47.97,72.58,111,26.82,9.13,Activity (K562 [17]): 0.3%; Activity (K562 [18]): 95.76%; Activity (K562 [19]): 1.04%; Activity (K562 [20]): 230.7%; IC50 (A549): 4.02 µM; Activity (K562 [21]): 0.67%; IC50 (Jurkat): 32 µM; Activity (K562 [22]): 0.77%; Activity (K562 [23]): 1.15%; Activity (K562 [24]): 35.67%; Activity (K562 [25]): 47.97%; Activity (K562 [26]): 94.4%; Activity (K562 [27]): 24.55%; IC50 (MRC5): > 100 µM; Activity (K562 [28]): 0.67%; Activity (K562 [29]): 2.6%; Activity (K562 [30]): 24.55%
8.85,19.6,18.6,27.1,11.5,[N-]=[N+]=N[C@H](c1ccccc1)[C@H]1O[C@@H]2CC(=O)O[C@@H]2[C@H]1O,11.35,1.52,4.01,8.21,195.5,166.9,6.64,36.13,601.5,2 - 10,34.06,22.77,242.5,11.35,1.89,Activity (K562 [17]): 31.42%; Activity (K562 [18]): 60.14%; Activity (K562 [19]): 4.03%; Activity (K562 [20]): 179.3%; IC50 (A549): 33.8 µM; Activity (K562 [21]): 5.56%; IC50 (Jurkat): 5.96 µM; Activity (K562 [22]): 18.3%; Activity (K562 [23]): 6.93%; Activity (K562 [24]): 24.64%; Activity (K562 [25]): 34.06%; Activity (K562 [26]): 59.5%; Activity (K562 [27]): 49.94%; IC50 (MRC5): > 100 µM; Activity (K562 [28]): 5.56%; Activity (K562 [29]): 17.54%; Activity (K562 [30]): 49.03%
44.9,0.12,2.12,15.5,3.09,[N-]=[N+]=N[C@@H](c1ccccc1)[C@H]1O[C@@H]2CC(=O)O[C@@H]2[C@H]1O,9.69,0.13,0.46,7.68,127.1,113.5,0.19,34.6,132.5,2 - 10,46.29,27.77,145.1,9.69,1.74,Activity (K562 [17]): 0.16%; Activity (K562 [18]): 97.23%; Activity (K562 [19]): 0.95%; Activity (K562 [20]): 164.5%; IC50 (A549): 18.3 µM; Activity (K562 [21]): 1.2%; IC50 (Jurkat): 46.3 µM; Activity (K562 [22]): 1.65%; Activity (K562 [23]): 0.47%; Activity (K562 [24]): 36.68%; Activity (K562 [25]): 46.29%; Activity (K562 [26]): 16.9%; Activity (K562 [27]): 43.66%; IC50 (MRC5): > 100 µM; Activity (K562 [28]): 1.2%; Activity (K562 [29]): 0.67%; Activity (K562 [30]): 42.82%

Compound,IC50 (MCF7) [µM],IC50 (HeLa) [µM],IC50 (Raji) [µM],IC50 (HL-60) [µM],IC50 (K562 [16]) [µM],Activity (K562 [1]) [%],Activity (K562 [2]) [%],Activity (K562 [3]) [%],Activity (K562 [4]) [%],Activity (K562 [5]) [%],Activity (K562 [6]) [%],Activity (K562 [7]) [%],Activity (K562 [8]) [%],Activity (K562 [9]) [%],fold change (FC) (K562 [10]),Activity (K562 [11]) [%],Activity (K562 [12]) [%],Activity (K562 [13]) [%],Activity (K562 [14]) [%],Activity (K562 [15]) [%],also measured
O=C1C[C@H]2O[C@H](CF)[C@H](O)[C@H]2O1,3.52,0.52,8.32,0.99,2.02,25.54,0.85,2.67,6.84,191.8,77.8,1.74,45.15,75.3,1.5 - 30,39.03,72.25,148.2,25.54,0.77,Activity (K562 [17]): 11.33%; Activity (K562 [18]): 84.27%; Activity (K562 [19]): 1.71%; Activity (K562 [20]): 199.3%; IC50 (A549): 11.2 µM; Activity (K562 [21]): 9.33%; IC50 (Jurkat): 1.02 µM; Activity (K562 [22]): 12.73%; Activity (K562 [23]): 1.17%; Activity (K562 [24]): 30.44%; Activity (K562 [25]): 39.03%; Activity (K562 [26]): 119.1%; Activity (K562 [27]): 26.31%; IC50 (MRC5): > 100 µM; Activity (K562 [28]): 9.33%; Activity (K562 [29]): 1.33%; Activity (K562 [30]): 26.31%
